# Where two headings read alike, the source gives them in different places. Where a SMILES comes first, the peptide text is derived from it. The star is where a group is joined. 5FAM = O=C1OC2(c3ccc(O)cc3Oc3cc(O)ccc32)c2ccc(C(=O)*)cc21
# Experiments:
# [1] = tested on: SRPK1(ΔN); assay: Steady-state kinetic phosphorylation assay, SRPK1; format: biochemical; settings: for Km: substrate SRSF1, pH 7.4, 23° C
# How it was run: (§1)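 His6-tagged kinase (full length, N-terminal deletion, or SID deletion with RRQ linker) from E. coli BL21(DE3), Ni-purified; refolded His6-SRSF1 substrate. Reaction: 50 mM MOPS pH 7.4, 10 mM Mg2+, 1 mg/mL BSA, 23 °C, started with 100 μM 32P-ATP (600-1000 cpm/pmol). Quenched in SDS loading buffer; bands excised and counted. Initial velocities vs total SRSF1 or ATP fit to Michaelis-Menten; kcat = Vmax/total enzyme.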
# [2] = tested on: SRPK1(ΔS); assay: Steady-state kinetic phosphorylation assay, SRPK1; format: biochemical; settings: for Km: substrate SRSF1, pH 7.4, 23° C
# How it was run: as §1
# [3] = target: T1, SRPK1 (Homo sapiens, UniProt Q96SB4); assay: Steady-state kinetic phosphorylation assay, SRPK1; format: biochemical
# How it was run: as §1
# [4] = target: T1, SRPK1; assay: Fluorescent Arg-Ser peptide binding, SRPK1; settings: for fluorescence emission change: addition of SRPK1 (25, 50, 75 nM) to 10 nM peptide
# [5] = target: T1, SRPK1; format: biochemical; settings: steady-state kinetic studies; data not shown
# [6] = tested on: SRPK1(ΔN); assay: Fluorescent Arg-Ser peptide binding, SRPK1; settings: removal of the N-terminus; both peptides
# [7] = target: SRPK1(ΔS), SRPK1 lacking the spacer insert domain (SID); assay: kinetic competition assay
# [8] = target: SRPK1 (SR-specific protein kinase 1), full-length wild type (UniProt Q96SB4); assay: kinetic competition assay
# [9] = target: SRPK1(ΔN), SRPK1 lacking the full-length N-terminus; assay: kinetic competition assay
# [10] = target: T1, SRPK1; assay: Single turnover phosphorylation, SRPK1; format: biochemical
# [11] = target: T1, SRPK1; settings: SRPK1 complex with SRSF1; ref [15]; [18]; cited from earlier work
# [12] = tested on: SRPK1(ΔN); assay: Competition assay; format: biochemical; settings: removal of the N-terminus; wt-SRSF1
# Target sequence in this assay (Q96SB4 76-655 limits assumed, stated change not applied): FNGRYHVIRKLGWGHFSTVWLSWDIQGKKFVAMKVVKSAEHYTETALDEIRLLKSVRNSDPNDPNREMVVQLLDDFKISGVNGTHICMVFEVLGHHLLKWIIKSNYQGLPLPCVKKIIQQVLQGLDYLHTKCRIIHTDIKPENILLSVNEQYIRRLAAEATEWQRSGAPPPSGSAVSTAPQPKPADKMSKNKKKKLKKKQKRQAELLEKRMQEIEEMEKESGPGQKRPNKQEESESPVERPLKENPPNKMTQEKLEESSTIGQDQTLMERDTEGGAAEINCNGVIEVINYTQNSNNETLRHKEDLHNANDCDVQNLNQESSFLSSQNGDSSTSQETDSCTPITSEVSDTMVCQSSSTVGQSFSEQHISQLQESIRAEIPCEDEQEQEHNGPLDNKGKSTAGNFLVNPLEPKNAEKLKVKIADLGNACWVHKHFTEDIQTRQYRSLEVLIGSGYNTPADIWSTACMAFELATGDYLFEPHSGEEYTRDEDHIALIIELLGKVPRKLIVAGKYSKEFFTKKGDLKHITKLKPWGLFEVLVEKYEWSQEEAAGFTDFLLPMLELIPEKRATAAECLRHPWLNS
# [13] = tested on: SRPK1(ΔS); assay: Single turnover phosphorylation, SRPK1; format: biochemical
# [14] = target: SRPK1(ΔS); assay: Competition assay; format: biochemical; settings: removal of the SID
# [15] = target: T1, SRPK1; settings: cited from earlier work
# [16] = SRPK1 2 μM, SRSF1 100 nM, ^32P-ATP start, double exponential fit
# [17] = SRPK1 2 μM, SRSF1 100 nM, double exponential fit
# [18] = wild-type kinase, single turnover
# T1 sequence (Q96SB4 whole entry, species assumed): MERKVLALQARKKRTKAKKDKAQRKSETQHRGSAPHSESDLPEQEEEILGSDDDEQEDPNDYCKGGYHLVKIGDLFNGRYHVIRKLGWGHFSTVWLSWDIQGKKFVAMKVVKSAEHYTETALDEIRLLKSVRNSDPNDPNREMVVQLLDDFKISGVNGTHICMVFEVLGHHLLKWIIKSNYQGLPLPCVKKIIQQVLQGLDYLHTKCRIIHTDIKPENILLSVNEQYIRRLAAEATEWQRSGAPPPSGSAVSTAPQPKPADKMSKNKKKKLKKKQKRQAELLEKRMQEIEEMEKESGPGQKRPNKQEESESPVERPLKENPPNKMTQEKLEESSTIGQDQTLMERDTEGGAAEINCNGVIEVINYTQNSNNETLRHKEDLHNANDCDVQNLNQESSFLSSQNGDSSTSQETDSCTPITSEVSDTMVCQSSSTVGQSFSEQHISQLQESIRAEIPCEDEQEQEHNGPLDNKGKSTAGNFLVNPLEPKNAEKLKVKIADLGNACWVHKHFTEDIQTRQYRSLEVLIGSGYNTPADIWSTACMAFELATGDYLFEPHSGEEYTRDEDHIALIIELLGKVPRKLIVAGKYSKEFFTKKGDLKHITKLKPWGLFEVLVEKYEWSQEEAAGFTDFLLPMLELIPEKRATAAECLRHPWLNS
# Chain of SRPK1(ΔN), SRPK1 lacking the full-length N-terminus (Q96SB4 71-655, stated change not applied): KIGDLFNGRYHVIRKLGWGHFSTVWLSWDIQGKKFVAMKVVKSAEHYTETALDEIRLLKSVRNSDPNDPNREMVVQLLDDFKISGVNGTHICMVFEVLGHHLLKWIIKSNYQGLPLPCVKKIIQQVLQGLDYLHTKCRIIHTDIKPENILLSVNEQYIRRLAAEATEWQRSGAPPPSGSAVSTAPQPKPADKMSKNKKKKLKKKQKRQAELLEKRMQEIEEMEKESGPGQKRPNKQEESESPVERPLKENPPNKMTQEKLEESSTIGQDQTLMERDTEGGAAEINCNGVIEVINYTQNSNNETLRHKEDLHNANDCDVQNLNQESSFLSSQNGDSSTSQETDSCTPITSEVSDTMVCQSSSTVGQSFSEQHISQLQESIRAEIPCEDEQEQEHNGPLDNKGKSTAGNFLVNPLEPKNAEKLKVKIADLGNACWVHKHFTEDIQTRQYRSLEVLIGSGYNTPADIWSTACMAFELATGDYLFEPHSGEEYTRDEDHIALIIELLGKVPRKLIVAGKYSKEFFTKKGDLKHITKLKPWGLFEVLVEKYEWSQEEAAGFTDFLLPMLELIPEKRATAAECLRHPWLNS
# Chain of SRPK1 (SR-specific protein kinase 1), full-length wild type (Q96SB4 whole entry): as the sequence (Q96SB4 whole entry, species assumed) above
molecule,measurement,setting,value
"Nc1ncnc2c1ncn2[C@@H]1O[C@H](COP(=O)(O)OP(=O)(O)OP(=O)(O)O)[C@@H](O)[C@H]1O [ATP, reference compound]","increase of Km,ATP",[1]; N-terminal deletion versus SRPK1,2-5 fold
same,Km,"[1]; read-out: Km,ATP (Km for ATP), SRPK1(ΔN)",9 ± 2 µM
same,"increase of Km,ATP",[2]; SID deletion versus SRPK1,2-5 fold
same,Km,"[2]; read-out: Km,ATP (Km for ATP), SRPK1(ΔS)",28 ± 7 µM
same,Km,"[3]; read-out: Km,ATP (Km for ATP), substrate SRSF1, pH 7.4, 23° C",5 ± 0.5 µM
N=C(N)NCCC[C@H](NC(=O)c1ccc2c(c1)C(=O)OC21c2ccc(O)cc2Oc2cc(O)ccc21)C(=O)N[C@@H](CO)C(=O)N[C@@H](CCCNC(=N)N)C(=O)N[C@@H](CO)C(=O)N[C@@H](CCCNC(=N)N)C(=O)N[C@@H](CO)C(=O)N[C@@H](CCCNC(=N)N)C(=O)N[C@@H](CO)C(=O)N[C@@H](CCCNC(=N)N)C(=O)N[C@@H](CO)C(=O)N[C@@H](CCCNC(=N)N)C(=O)N[C@@H](CO)C(=O)N[C@@H](CCCNC(=N)N)C(=O)N[C@@H](CO)C(=O)N[C@@H](CCCNC(=N)N)C(=O)N[C@@H](CO)C(=O)O [Fl-(RS)8] (5FAM-RSRSRSRSRSRSRSRS-OH; N-terminus and C-terminus assumed),fluorescence emission change,[4],increases in the fluorescence emission spectra
N=C(N)NCCC[C@H](NC(=O)c1ccc2c(c1)C(=O)OC21c2ccc(O)cc2Oc2cc(O)ccc21)C(=O)N[C@@H](CO)C(=O)N[C@@H](CCCNC(=N)N)C(=O)N[C@@H](CO)C(=O)N[C@@H](CCCNC(=N)N)C(=O)N[C@@H](CO)C(=O)N[C@@H](CCCNC(=N)N)C(=O)N[C@@H](CO)C(=O)N[C@@H](CCCNC(=N)N)C(=O)N[C@@H](CO)C(=O)N[C@@H](CCCNC(=N)N)C(=O)N[C@@H](CO)C(=O)N[C@@H](CCCNC(=N)N)C(=O)N[C@@H](CO)C(=O)N[C@@H](CCCNC(=N)N)C(=O)N[C@@H](CO)C(=O)N[C@@H](CCCNC(=N)N)C(=O)N[C@@H](CO)C(=O)N[C@@H](CCCNC(=N)N)C(=O)N[C@@H](CO)C(=O)N[C@@H](CCCNC(=N)N)C(=O)N[C@@H](CO)C(=O)N[C@@H](CCCNC(=N)N)C(=O)N[C@@H](CO)C(=O)N[C@@H](CCCNC(=N)N)C(=O)N[C@@H](CO)C(=O)N[C@@H](CCCNC(=N)N)C(=O)N[C@@H](CO)C(=O)N[C@@H](CCCNC(=N)N)C(=O)N[C@@H](CO)C(=O)N[C@@H](CCCNC(=N)N)C(=O)N[C@@H](CO)C(=O)O [Fl-(RS)16] (5FAM-RSRSRSRSRSRSRSRSRSRSRSRSRSRSRSRS-OH; N-terminus and C-terminus assumed),inhibition of SRSF1 phosphorylation,[5],competitively inhibits SRSF1 phosphorylation
same,fluorescence emission change,[4],increases in the fluorescence emission spectra
same,affinity of 32-residue peptide compared to the 16-residue peptide,"[4]; in all cases (SRPK1, SRPK1(ΔN), SRPK1(ΔS))",either equivalent or a 2-fold greater affinity
same,reduction of peptide binding affinity,[6],about 15 fold
RS domain of SRSF1 (domain or fragment),Ki,[7],140 nM
same,Ki,[8],150 nM
same,Ki,[9],830 nM
"SRSF1: human alternative splicing factor or ASF/SF2; prototype SR protein, SRPK1 substrate","rate constant, fast phase",[10]; [16],6 min⁻¹
same,"rate constant, slow phase",[10]; [16],0.2 min⁻¹
same,"amplitude, fast phase",[10]; [17],12 sites
same,"amplitude, slow phase",[10]; [17],3 sites
same,extent of phosphorylation,"[10]; SRPK1, single turnover",approx. 15 sites
same,time to completion of fast phase,[10]; [18],1 to 2 min
same,time to completion of slower phase,[10]; [18],20 to 30 min
same,Kd,[11],20 to 50 nM
same,decrease of SR protein binding affinity (KI),[12],2-3 fold
same,"increase of Km,SR",[1]; SRPK1(ΔN) versus SRPK1,3 fold
same,lowering of turnover (kcat),[1]; SRPK1(ΔN) versus SRPK1,about 5 fold
same,kcat,"[1]; SRPK1(ΔN), 50 mM MOPS pH 7.4, 10 mM Mg^2+, 1 mg/mL BSA, ^32P-ATP, 23° C, Michaelis-Menten fit",0.108 ± 0.015 s⁻¹
same,"enhancement of catalysis by N-terminus (kcat/Km,SR)",[1]; SRPK1 versus SRPK1(ΔN),about 20 fold
same,Km,"[1]; read-out: Km,SR (Km for SRSF1), SRPK1(ΔN)",0.63 ± 0.07 µM
same,extent of phosphorylation,[13],approx 13 sites
same,effect of SID removal on KI / binding affinity,[14],no effect
same,serines rapidly phosphorylated in RS1,"[15]; SRSF1, SRPK1, strict C-to-N-terminal direction, ref [7], [10]",10-12 serines
same,additional serines slowly modified in RS2,"[15]; SRSF1, SRPK1, shown previously, ref none printed in this sentence",about 3 serines
same,"effect of insert (SID) on Km,SR",[2]; SRPK1(ΔS) versus SRPK1,no effect
same,lowering of turnover (kcat),[2]; SRPK1(ΔS) versus SRPK1,about 5 fold
same,kcat,"[2]; SRPK1(ΔS), 50 mM MOPS pH 7.4, 10 mM Mg^2+, 1 mg/mL BSA, ^32P-ATP, 23° C, Michaelis-Menten fit",0.0733 ± 0.0067 s⁻¹
same,"enhancement of catalysis by insert (kcat/Km,SR)",[2]; SRPK1 versus SRPK1(ΔS),about 5 fold
same,Km,"[2]; read-out: Km,SR (Km for SRSF1), SRPK1(ΔS)",0.12 ± 0.02 µM
same,kcat,"[3]; 50 mM MOPS pH 7.4, 10 mM Mg^2+, 1 mg/mL BSA, ^32P-ATP, 23° C, Michaelis-Menten fit",0.5 ± 0.033 s⁻¹
same,Km,"[3]; read-out: Km,SR (Km for SRSF1), substrate SRSF1, pH 7.4, 23° C",0.12 ± 0.02 µM
